In brackets after ≈: the same amount, converted by molar mass. Activity calls are given as the source filed them. The rule behind the calls is not given here.
What was measured:
C6 [1] = test: Cytotoxicity against rat C6 cells at 5 ug/ml after 48 hrs by MTT assay; type: functional
How it was run: (§1)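 MTT viability assay. C6 seeded at 1×10^3 cells/well in DMEM/5% FBS and U-138 MG in DMEM/15% FBS. Exposed to 0.1, 0.5, 1, 5, 10 μg/ml for 24, 48 or 72 h, or to AS605240 at 100 nM, 10 μM or 30 μM for 48 h. Vehicle 0.01% DMSO. Viability given as % of control, mean ± SEM of 3 experiments in triplicate. IC50 as geometric mean with 95% confidence limits.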

[2] = Cytotoxicity against human U138MG cells at 5 ug/ml after 48 hrs by MTT assay; type: functional, U138-MG; how it was run: as §1
C6 [3] = test: Cytotoxicity against rat C6 cells after 48 hrs by MTT assay; type: functional, cell-based; details: C6, 48 h; how it was run: as §1
[4] = Antiproliferative activity against human U138MG cells at 5 ug/ml after 24 to 72 hrs by hemocytometric analysis; type: functional, U138-MG
How it was run: (§2)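 Cell-count proliferation assay. U-138 MG seeded at 1×10^4 cells/well in DMEM/15% FBS and C6 at 5×10^3 cells/well in DMEM/5% FBS, grown 24 h. Medium changed, then chalcones (0.1–10 μg/ml) or AS605240 (100 nM, 10 μM, 30 μM) added. Cells washed in Ca/Mg-free PBS, trypsin/EDTA-detached and counted in a Neubauer chamber. Inhibition versus control, mean ± SEM of 3 experiments in triplicate.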

C6 [5] = test: Antiproliferative activity against rat C6 cells at 5 ug/ml after 24 to 72 hrs by hemocytometric analysis; type: functional; how it was run: as §2
[6] = Antiproliferative activity against human U138MG cells after 24 to 72 hrs by hemocytometric analysis; type: functional, cell-based; details: U138-MG; how it was run: as §2
C6 [7] = test: Antiproliferative activity against rat C6 cells after 24 to 72 hrs by hemocytometric analysis; type: functional, cell-based; how it was run: as §2
U138-MG [8] = test: Cytotoxicity against human U138MG cells at 0.1 to 0.5 ug/ml after 48 to 72 hrs by MTT assay; type: functional, cell-based; how it was run: as §1
C6 [9] = test: Cytotoxicity against rat C6 cells at 0.1 to 0.5 ug/ml after 48 to 72 hrs by MTT assay; type: functional, cell-based; how it was run: as §1
U138-MG [10] = test: Cytotoxicity against human U138MG cells at 0.1 to 0.5 ug/ml after 24 hrs by MTT assay; type: functional, cell-based; how it was run: as §1
C6 [11] = test: Cytotoxicity against rat C6 cells at 0.1 to 0.5 ug/ml after 24 hrs by MTT assay; type: functional, cell-based; how it was run: as §1
U138-MG [12] = test: Cytotoxicity against human U138MG cells at 0.1 to 0.5 ug/ml by MTT assay; type: functional, cell-based; details: TDE = time-dependent effect; how it was run: as §1
C6 [13] = test: Cytotoxicity against rat C6 cells at 0.1 to 0.5 ug/ml by MTT assay; type: functional, cell-based; details: TDE = time-dependent effect; how it was run: as §1
U138-MG [14] = test: Antiproliferative activity against human U138MG cells at 0.1 to 0.5 ug/ml after 48 to 72 hrs by hemocytometric analysis; type: functional, cell-based; how it was run: as §2
C6 [15] = test: Antiproliferative activity against rat C6 cells at 0.1 to 0.5 ug/ml after 48 to 72 hrs by hemocytometric analysis; type: functional, cell-based; how it was run: as §2
U138-MG [16] = test: Antiproliferative activity against human U138MG cells at 0.1 to 0.5 ug/ml after 24 hrs by hemocytometric analysis; type: functional, cell-based; how it was run: as §2
C6 [17] = test: Antiproliferative activity against rat C6 cells at 0.1 to 0.5 ug/ml after 24 hrs by hemocytometric analysis; type: functional, cell-based; how it was run: as §2
U138-MG [18] = test: Antiproliferative activity against human U138MG cells at 0.1 to 0.5 ug/ml by hemocytometric analysis; type: functional, cell-based; details: TDE = time-dependent effect; how it was run: as §2
C6 [19] = test: Antiproliferative activity against rat C6 cells at 0.1 to 0.5 ug/ml by hemocytometric analysis; type: functional, cell-based; details: TDE = time-dependent effect; how it was run: as §2
[20] = Antiproliferative activity against human U138MG cells at 2 ug/ml after 48 hrs by hemocytometric analysis; type: functional; details: U138-MG
How it was run: (§3)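 Doxorubicin at 2 μg/mL for 48 h on C6 and U-138 MG cells. Proliferation measured as percentage inhibition.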

C6 [21] = test: Antiproliferative activity against rat C6 cells at 2 ug/ml after 48 hrs by hemocytometric analysis; type: functional; details: C6, 48 h; how it was run: as §3
U138-MG [22] = test: Cytotoxicity against human U138MG cells at 100 nM after 48 by MTT assay; type: functional, cell-based; how it was run: as §1
C6 [23] = test: Cytotoxicity against rat C6 cells at 100 nM after 48 hrs by MTT assay; type: functional, cell-based; how it was run: as §1
U138-MG [24] = test: Antiproliferative activity against human U138MG cells at 100 nM after 48 by hemocytometric analysis; type: functional, cell-based; how it was run: as §2
C6 [25] = test: Antiproliferative activity against rat C6 cells at 100 nM after 48 hrs by hemocytometric analysis; type: functional, cell-based; how it was run: as §2
[26] = Growth inhibition of human U138MG cells at 30 uM after 48 by MTT assay; type: functional; details: U138-MG, read-out: GI; how it was run: as §1
C6 [27] = test: Growth inhibition of rat C6 cells at 30 uM after 48 hrs by MTT assay; type: functional; details: C6, 48 h, read-out: GI; how it was run: as §1
[28] = Antiproliferative activity against human U138MG cells assessed as growth inhibition at 30 uM after 48 by hemocytometric analysis; type: functional; details: U138-MG, read-out: GI; how it was run: as §2
C6 [29] = test: Antiproliferative activity against rat C6 cells assessed as growth inhibition at 30 uM after 48 hrs by hemocytometric analysis; type: functional; details: C6, 48 h, read-out: GI; how it was run: as §2
C6 [30] = test: Inhibition of PI3Kgamma-mediated Akt activation in rat C6 cells at 30 uM after 15 mins by flow cytometric analysis; type: cell-based
How it was run: (§4)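 C6 cells (2×10^5/well) grown 24 h in 5% FBS DMEM, then serum-starved 24 h in 0.5% FBS. Treated with 5 μg/ml test compound or 30 μM AS605240 plus 5% FBS stimulus, 15 or 30 min. Cells trypsinized, fixed, permeabilized, stained 30 min with AKT antibody and read by flow cytometry. Controls: unstimulated, and 5% FBS plus 0.01% DMSO.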

C6 [31] = test: Inhibition of PI3Kgamma-mediated Akt activation in rat C6 cells at 30 uM after 30 mins by flow cytometric analysis; type: cell-based; how it was run: as §4
C6 [32] = test: Cell cycle arrest in rat C6 cells assessed as accumulation at sub-G1/G0 phase after 6 hrs by flow cytometric analysis; type: functional, cell-based
How it was run: (§5)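 C6 cells at 3×10^5 per well, in triplicate, given 0.1% DMSO vehicle or 2.5 μg/ml for 6, 12 or 24 h. Ethanol-fixed (70%), stained with propidium iodide/RNase/Triton, 10,000 cells acquired by flow cytometry. Results are relative cell numbers in sub-G1/G1, S and G2/M, from 6 independent experiments.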

C6 [33] = test: Cell cycle arrest in rat C6 cells assessed as accumulation at sub-G1/G0 phase after 12 hrs by flow cytometric analysis; type: functional, cell-based; how it was run: as §5
C6 [34] = test: Cell cycle arrest in rat C6 cells assessed as accumulation at sub-G1/G0 phase at 2.5 ug/ml after 24 hrs by flow cytometric analysis (reference value: 57.9%); type: functional; how it was run: as §5
C6 [35] = test: Inhibition of PI3Kgamma-mediated Akt activation in rat C6 cells at 5 ug/ml after 15 mins by flow cytometric analysis; type: cell-based; how it was run: as §4
C6 [36] = test: Inhibition of PI3Kgamma-mediated Akt activation in rat C6 cells at 5 ug/ml after 30 mins by flow cytometric analysis; type: cell-based; how it was run: as §4

Structure (SMILES) | Imax (C6 [1]) [%] | Imax [2] [%] | IC50 (C6 [3]) [µg/mL] | Imax [4] [%] | Imax (C6 [5]) [%] | IC50 [6] [µg/mL] | IC50 (C6 [7]) [µg/mL] | Activity (U138-MG [8]) | Activity (C6 [9]) | Activity (U138-MG [10]) | Activity (C6 [11]) | Activity (U138-MG [12]) | Activity (C6 [13]) | Activity (U138-MG [14]) | Activity (C6 [15]) | Activity (U138-MG [16]) | Activity (C6 [17]) | Activity (U138-MG [18]) | Activity (C6 [19]) | further results
O=C(/C=C/c1ccc2nccnc2c1)c1ccccc1 | 60 | 21 | 4.63 (≈ 17.8 µM) | – | – | – | – | – | – | – | – | – | – | – | – | – | – | – | – | –
COc1ccc(C(=O)/C=C/c2ccc3nccnc3c2)cc1OC | 51 | 33 | 4.16 (≈ 13 µM) | 84 | 82 | 2.29 (≈ 7.15 µM) | 1 (≈ 3.12 µM) | Active | Active | inactive | inactive | tde | tde | Active | Active | inactive | inactive | tde | tde | –
O=C(/C=C/c1ccc2nccnc2c1)c1ccc(Br)cc1 | 56 | 16 | 9.19 (≈ 27.1 µM) | – | – | – | – | – | – | – | – | – | – | – | – | – | – | – | – | –
O=C(/C=C/c1ccc2nccnc2c1)c1ccc2c(c1)OCO2 | 55 | 15 | 8.39 (≈ 27.6 µM) | – | – | – | – | – | – | – | – | – | – | – | – | – | – | – | – | –
COc1ccc(C(=O)/C=C/c2ccc3nccnc3c2)cc1 | 53 | 34 | 4.42 (≈ 15.2 µM) | 84 | 90 | 2.67 (≈ 9.2 µM) | 2.19 (≈ 7.54 µM) | Active | Active | inactive | inactive | tde | tde | Active | Active | inactive | inactive | tde | tde | –
COc1cccc2c1C(=O)c1c(O)c3c(c(O)c1C2=O)C[C@@](O)(C(=O)CO)C[C@@H]3O[C@H]1C[C@H](N)[C@H](O)[C@H](C)O1 [DOXORUBICIN] | – | – | – | – | – | – | – | – | – | – | – | – | – | – | – | – | – | – | – | inhibition at 2 µg/mL [20]: 31%; inhibition at 2 µg/mL (C6 [21]): 27%
O=C1NC(=O)/C(=C/c2ccc3nccnc3c2)S1 | – | – | – | – | – | – | – | – | – | – | – | – | – | – | – | – | – | – | – | Activity (U138-MG [22]): inactive; Activity (C6 [23]): inactive; Activity (U138-MG [24]): inactive; Activity (C6 [25]): inactive; inhibition of growth at 30 µM [26]: 10%; inhibition of growth at 30 µM (C6 [27]): 35%; inhibition of growth at 30 µM [28]: 10%; inhibition of growth at 30 µM (C6 [29]): 73%; inhibition (C6 [30]): 31%; inhibition (C6 [31]): 41%
O=C(/C=C/c1ccc2nccnc2c1)c1ccc([N+](=O)[O-])cc1 | 26 | 9 | – | – | – | – | – | – | – | – | – | – | – | – | – | – | – | – | – | –
COc1ccc(C(=O)/C=C/c2ccc3nccnc3c2)c(OC)c1 | 52 | 42 | 4.6 (≈ 14.4 µM) | 86 | 67 | 2.48 (≈ 7.74 µM) | 1.53 (≈ 4.78 µM) | Active | Active | inactive | inactive | tde | tde | Active | Active | inactive | inactive | tde | tde | –
COc1ccc(OC)c(C(=O)/C=C/c2ccc3nccnc3c2)c1 | 50 | 36 | 2.66 (≈ 8.3 µM) | 87 | 85 | 2.64 (≈ 8.24 µM) | 1.35 (≈ 4.21 µM) | Active | Active | inactive | inactive | tde | tde | Active | Active | inactive | inactive | tde | tde | Activity (C6 [32]): Active; Activity (C6 [33]): Active; Activity (C6 [34]): 66.4%; inhibition (C6 [35]): 60%; inhibition (C6 [36]): 46%

From ChEMBL document CHEMBL1938291, “Activity of novel quinoxaline-derived chalcones on in vitro glioma cell proliferation” (Eur J Med Chem, 2012)
